Data reported in ChEMBL document CHEMBL1137992, “Long hydrocarbon chain keto diols and diacids that favorably alter lipid disorders in vivo” (J Med Chem, 2004).

tested on: not listed separately; test: Concentration required for inhibition of lipid synthesis in primary cultures of rat hepatocytes; type: functional, cell-based; details: Hepatocyte
Method in brief: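 Primary hepatocytes from male Sprague-Dawley rats (Seglen isolation), plated at 1.5×10^5 cells/cm² on collagen in serum-containing DMEM, switched to serum-free medium after 4 h, grown overnight to monolayers. Cells incubated 4 h with 0.25 μCi [1-14C]acetate/well (1 Ci/mol final) plus 0, 1, 3, 10, 30, 100 or 300 μM compound. Lipids extracted into scintillant and counted; IC50 taken from lipid synthesis rates.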

Which IC50 does the source give for `CC(C)(CO)CCCCC(=O)CCCCC(C)(CO)c1ccccc1` (centres undefined) here?
The IC50 was 1 µM.

Which IC50 does the source give for `CC(C)(CO)CCCCCCC(=O)CCCCCCC(C)(C)CO` here?
Its IC50 is 2 µM.

For `CC(C)(CO)CCCC(=O)CCCC(C)(C)CO`, which IC50 is on record?
Its IC50 is 27 µM.

With `CC(C)(CCCCCC(=O)CCCCC(C)(C)C(=O)O)C(=O)O` as the compound, how does the IC50 read?
The IC50 was 3 µM.

For `CC(C)(CCCCCCCC(=O)CCCCCCCC(C)(C)C(=O)O)C(=O)O`, which IC50 is on record?
The IC50 was 5 µM.

For `CC(C)(CCCCC(=O)CCCC(C)(C)C(=O)O)C(=O)O`, which IC50 is on record?
Its IC50 is 8 µM.

With `CC(CO)(CCCCCC(=O)CCCCCC(C)(CO)c1ccccc1)c1ccccc1` (centres undefined) as the compound, how does the IC50 read?
Its IC50 is 93 µM.

For `CCCCCCCCCCCCCCSCC(=O)O` [TETRADECYLTHIOACETIC ACID], which IC50 is on record?
The IC50 was 43 µM.

Which IC50 does the source give for `CC(C)(CO)CCCCCC(=O)CCCCCC(C)(C)CO` here?
The IC50 was 3 µM.

For `CC(C)(CO)Cc1cccc(C(=O)c2cccc(CC(C)(C)CO)c2)c1`, which IC50 is on record?
The IC50 was 52 µM.

With `CC(C)(CCCCCCC(=O)CCCCCCC(C)(C)C(=O)O)C(=O)O` as the compound, how does the IC50 read?
The IC50 was 9 µM.

tested on: Rattus norvegicus; test: Percentage change of triglycerides in obese female Zucker rats after 1 week of pre-treatment at a dose of 30 mg/kg/day; type: functional; details: not given
Method in brief: (§1)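 Female Zucker fatty rats [Crl:(Zuc)-faBR], 10–12 weeks old (400–500 g), acclimated 7 days and fed rodent chow. Dosed once daily by oral gavage in 20% EtOH/80% PEG-200 (v/v), at 0.25% of body weight, for 2 weeks. Blood taken after a 6-h fast: orbital plexus before dosing and at day 7, cardiac puncture at day 14. Serum lipoprotein cholesterol measured by Superose 6 gel filtration with on-line cholesterol detection. Values are % change from pretreatment, mean ± SEM.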

With `CC(C)(CO)CCCCC(=O)CCCCC(C)(CO)c1ccccc1` (centres undefined) as the compound, how does the Change read?
Its Change is 18%.

Which Change does the source give for `CC(C)(CCCCC(=O)CCCC(C)(C)C(=O)O)C(=O)O` here?
Its Change is -2%.

tested on: Rattus norvegicus; test: Percentage change of triglycerides in obese female Zucker rats after 1 week of pre-treatment at a dose of 100 mg/kg/day; type: functional; details: not given; method in brief: as §1

Which Change does the source give for `CC(C)(CO)CCCC(=O)CCCC(C)(C)CO` here?
Its Change is -31%.

Which Change does the source give for `CC(C)(CCCCCC(=O)CCCCC(C)(C)C(=O)O)C(=O)O` here?
The Change was -65%.

Which Change does the source give for `CC(C)(CCCCCCCC(=O)CCCCCCCC(C)(C)C(=O)O)C(=O)O` here?
Its Change is -85%.

With `CC(CO)(CCCCCC(=O)CCCCCC(C)(CO)c1ccccc1)c1ccccc1` (centres undefined) as the compound, how does the Change read?
The Change was 24%.

With `CC(C)(CO)CCCCCC(=O)CCCCCC(C)(C)CO` as the compound, how does the Change read?
Its Change is -92%.

With `CC(C)(CO)Cc1cccc(C(=O)c2cccc(CC(C)(C)CO)c2)c1` as the compound, how does the Change read?
The Change was -29%.

tested on: Rattus norvegicus; test: Percentage change of triglycerides in obese female Zucker rats after 2 weeks of pre-treatment at a dose of 30 mg/kg/day; type: functional; details: not given; method in brief: as §1

With `CC(C)(CO)CCCCC(=O)CCCCC(C)(CO)c1ccccc1` (centres undefined) as the compound, how does the Change read?
Its Change is -8%.

For `CC(C)(CCCCC(=O)CCCC(C)(C)C(=O)O)C(=O)O`, which Change is on record?
The Change was 23%.

tested on: Rattus norvegicus; test: Percentage change of triglycerides in obese female Zucker rats after 2 weeks of pre-treatment at a dose of 100 mg/kg/day; type: functional; details: not given; method in brief: as §1

For `CC(C)(CO)CCCC(=O)CCCC(C)(C)CO`, which Change is on record?
The Change was 10%.

For `CC(C)(CCCCCC(=O)CCCCC(C)(C)C(=O)O)C(=O)O`, which Change is on record?
Its Change is -62%.

For `CC(C)(CCCCCCCC(=O)CCCCCCCC(C)(C)C(=O)O)C(=O)O`, which Change is on record?
The Change was -63%.

For `CC(CO)(CCCCCC(=O)CCCCCC(C)(CO)c1ccccc1)c1ccccc1` (centres undefined), which Change is on record?
The Change was 1%.

Which Change does the source give for `CC(C)(CO)CCCCCC(=O)CCCCCC(C)(C)CO` here?
Its Change is -92%.

Which Change does the source give for `CC(C)(CO)Cc1cccc(C(=O)c2cccc(CC(C)(C)CO)c2)c1` here?
The Change was -8%.

tested on: Rattus norvegicus; test: Percentage change of HDL cholesterol levels in obese female Zucker rats after 1 week of pre-treatment at a dose of 30 mg/kg/day; type: functional; details: not given
Method in brief: (§2)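 Obese female Zucker fatty rats were gavaged once daily with 30 or 100 mg/kg/day in 20% EtOH/80% PEG-200 for 2 weeks. Sera were collected after a 6 h fast, before dosing, at 1 week (orbital plexus) and at 2 weeks (cardiac puncture). HDL-C was total cholesterol multiplied by HDL area fraction from gel-filtration lipoprotein profiles. Reported as % change from pretreatment ± SEM.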

Which Change does the source give for `CC(C)(CO)CCCCC(=O)CCCCC(C)(CO)c1ccccc1` (centres undefined) here?
Its Change is -18%.

With `CC(C)(CCCCC(=O)CCCC(C)(C)C(=O)O)C(=O)O` as the compound, how does the Change read?
The Change was 7%.

tested on: Rattus norvegicus; test: Percentage change of HDL cholesterol levels in obese female Zucker rats after 1 week of pre-treatment at a dose of 100 mg/kg/day; type: functional; details: not given; method in brief: as §2

For `CC(C)(CO)CCCC(=O)CCCC(C)(C)CO`, which Change is on record?
Its Change is 24%.

With `CC(C)(CCCCCC(=O)CCCCC(C)(C)C(=O)O)C(=O)O` as the compound, how does the Change read?
The Change was 240%.

With `CC(C)(CCCCCCCC(=O)CCCCCCCC(C)(C)C(=O)O)C(=O)O` as the compound, how does the Change read?
The Change was 44%.

For `CC(CO)(CCCCCC(=O)CCCCCC(C)(CO)c1ccccc1)c1ccccc1` (centres undefined), which Change is on record?
The Change was 2%.

With `CC(C)(CO)CCCCCC(=O)CCCCCC(C)(C)CO` as the compound, how does the Change read?
Its Change is 77%.

With `CC(C)(CO)Cc1cccc(C(=O)c2cccc(CC(C)(C)CO)c2)c1` as the compound, how does the Change read?
The Change was 1%.

tested on: Rattus norvegicus; test: Percentage change of HDL cholesterol levels in obese female Zucker rats after 2 weeks of pre-treatment at a dose of 30 mg/kg/day; type: functional; details: not given; method in brief: as §2

For `CC(C)(CO)CCCCC(=O)CCCCC(C)(CO)c1ccccc1` (centres undefined), which Change is on record?
The Change was -5%.

Which Change does the source give for `CC(C)(CCCCC(=O)CCCC(C)(C)C(=O)O)C(=O)O` here?
Its Change is 4%.

tested on: Rattus norvegicus; test: Percentage change of non-HDL cholesterol levels in obese female Zucker rats after 1 week of treatment at a dose of 100 mg/kg/day; type: functional; details: in the assay text read “30 mg/kg/day” for “100 mg/kg/day”; method in brief: as §1

For `CC(C)(CO)CCCCCCC(=O)CCCCCCC(C)(C)CO`, which Change is on record?
The Change was -50%.

tested on: Rattus norvegicus; test: Percentage change of HDL cholesterol levels in obese female Zucker rats after 2 weeks of pre-treatment at a dose of 100 mg/kg/day; type: functional; details: not given; method in brief: as §2

With `CC(C)(CO)CCCC(=O)CCCC(C)(C)CO` as the compound, how does the Change read?
Its Change is 2%.

Which Change does the source give for `CC(C)(CCCCCC(=O)CCCCC(C)(C)C(=O)O)C(=O)O` here?
The Change was 72%.

Which Change does the source give for `CC(C)(CCCCCCCC(=O)CCCCCCCC(C)(C)C(=O)O)C(=O)O` here?
The Change was 86%.

For `CC(CO)(CCCCCC(=O)CCCCCC(C)(CO)c1ccccc1)c1ccccc1` (centres undefined), which Change is on record?
Its Change is 10%.

For `CC(C)(CO)Cc1cccc(C(=O)c2cccc(CC(C)(C)CO)c2)c1`, which Change is on record?
Its Change is -11%.

tested on: Rattus norvegicus; test: Percentage change of non-HDL cholesterol levels in obese female Zucker rats after 1 week of pre-treatment at a dose of 30 mg/kg/day; type: functional; details: not given; method in brief: as §1

Which Change does the source give for `CC(C)(CO)CCCCC(=O)CCCCC(C)(CO)c1ccccc1` (centres undefined) here?
The Change was 17%.

For `CC(C)(CCCCC(=O)CCCC(C)(C)C(=O)O)C(=O)O`, which Change is on record?
Its Change is -17%.

tested on: Rattus norvegicus; test: Percentage change of non-HDL cholesterol levels in obese female Zucker rats after 1 week of pre-treatment at a dose of 100 mg/kg/day; type: functional; details: not given; method in brief: as §1

Which Change does the source give for `CC(C)(CO)CCCC(=O)CCCC(C)(C)CO` here?
Its Change is -22%.

For `CC(C)(CCCCCC(=O)CCCCC(C)(C)C(=O)O)C(=O)O`, which Change is on record?
The Change was -30%.

For `CC(C)(CCCCCCCC(=O)CCCCCCCC(C)(C)C(=O)O)C(=O)O`, which Change is on record?
Its Change is -81%.

For `CC(CO)(CCCCCC(=O)CCCCCC(C)(CO)c1ccccc1)c1ccccc1` (centres undefined), which Change is on record?
The Change was 29%.

For `CC(C)(CO)CCCCCC(=O)CCCCCC(C)(C)CO`, which Change is on record?
The Change was -91%.

For `CC(C)(CO)Cc1cccc(C(=O)c2cccc(CC(C)(C)CO)c2)c1`, which Change is on record?
The Change was -14%.

tested on: Rattus norvegicus; test: Percentage change of non-HDL cholesterol levels in obese female Zucker rats after 2 weeks of pre-treatment at a dose of 30 mg/kg/day; type: functional; details: not given; method in brief: as §1

With `CC(C)(CO)CCCCC(=O)CCCCC(C)(CO)c1ccccc1` (centres undefined) as the compound, how does the Change read?
Its Change is -8%.

Which Change does the source give for `CC(C)(CCCCC(=O)CCCC(C)(C)C(=O)O)C(=O)O` here?
The Change was 93%.

tested on: Rattus norvegicus; test: Percentage change of non-HDL cholesterol levels in obese female Zucker rats after 2 weeks of pre-treatment at a dose of 100 mg/kg/day; type: functional; details: not given; method in brief: as §1

Which Change does the source give for `CC(C)(CO)CCCC(=O)CCCC(C)(C)CO` here?
Its Change is 28%.

Which Change does the source give for `CC(C)(CCCCCC(=O)CCCCC(C)(C)C(=O)O)C(=O)O` here?
The Change was -51%.

Which Change does the source give for `CC(C)(CCCCCCCC(=O)CCCCCCCC(C)(C)C(=O)O)C(=O)O` here?
The Change was -45%.

Which Change does the source give for `CC(CO)(CCCCCC(=O)CCCCCC(C)(CO)c1ccccc1)c1ccccc1` (centres undefined) here?
The Change was 9%.

For `CC(C)(CO)CCCCCC(=O)CCCCCC(C)(C)CO`, which Change is on record?
Its Change is -88%.

Which Change does the source give for `CC(C)(CO)Cc1cccc(C(=O)c2cccc(CC(C)(C)CO)c2)c1` here?
Its Change is -5%.
